According to ChEMBL document CHEMBL3576860 (ACS Med Chem Lett, 2015):
Calls of active or inactive are those of the source. The rule behind the calls is not given here.

Key:
[1] = target: T1, Neuronal acetylcholine receptor; alpha4/beta2 (Rattus norvegicus, UniProt P09483+P12390); test: Displacement of [3H]epibatidine from rat alpha4beta2 nAChR transfected in HEK293 cell membrane; assay type: cell membranes
How it was run: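 Rat α4β2, α4β4 or α3β4 subtypes; competition binding against [3H]epibatidine; Ki values; means of 3–5 independent experiments, each run in duplicate.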

[2] = target: Neuronal acetylcholine receptor; alpha4/beta4 (Rattus norvegicus, UniProt P09483+P12392); test: Displacement of [3H]epibatidine from rat alpha4beta4 nAChR transfected in HEK293 cell membrane; assay type: cell membranes
[3] = target: Neuronal acetylcholine receptor; alpha3/beta4 (Rattus norvegicus, UniProt P04757+P12392); test: Displacement of [3H]epibatidine from rat alpha3beta4 nAChR transfected in HEK293 cell membrane; assay type: cell membranes
[4] = target: Neuronal acetylcholine receptor subunit alpha-7 (Rattus norvegicus, UniProt Q05941); test: Displacement of [3H]MLA from rat alpha7 nAChR transfected in tsA201 cell membrane; assay type: cell membranes
[5] = target: T2, Neuronal acetylcholine receptor; alpha4/beta2 (Rattus norvegicus) (UniProt P09483+P12390); test: Inhibition of rat alpha4beta2 nAChR expressed in Xenopus laevis oocytes assessed as baseline current at 100 uM by two electrode-electrophysiology method; assay type: cell-based
How it was run: (§1)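 α4β2-expressing oocytes: compound at 100 μM applied alone to monitor baseline current, then coapplied with 30 μM ACh to assess the ACh-evoked current.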

[6] = target: T2, Neuronal acetylcholine receptor; alpha4/beta2 (Rattus norvegicus); test: Inhibition of rat alpha4beta2 nAChR expressed in Xenopus laevis oocytes assessed as inhibition of 30 uM ACh-induced current at 100 uM by two electrode-electrophysiology method; assay type: cell-based; how it was run: as §1
[7] = target: T1, Neuronal acetylcholine receptor; alpha4/beta2; test: Inhibition of rat (alpha4)3(beta2)2 nAChR expressed in Xenopus laevis oocytes assessed as inhibition of 1 mM ACh-induced current by two electrode-electrophysiology method; assay type: cell-based
How it was run: (§2)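 Xenopus oocytes injected with α4 and β2 mRNA at ratio 10:1 for (α4)3(β2)2 or 1:10 for (α4)2(β2)3. Peak currents evoked by fixed ACh (1 mM for 10:1, 100 μM for 1:10) are measured with increasing compound concentrations. Concentration–inhibition curves give IC50, with Ki also reported.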

[8] = target: T1, Neuronal acetylcholine receptor; alpha4/beta2; test: Inhibition of rat (alpha4)2(beta2)3 nAChR expressed in Xenopus laevis oocytes assessed as inhibition of 100 uM ACh-induced current by two electrode-electrophysiology method; assay type: cell-based; how it was run: as §2
Mus musculus = test: Antidepressant activity in mouse assessed as total swim distance at 1 to 10 mg/kg, sc by forced swimming test; assay type: functional, organism-based
How it was run: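 Mouse forced swim test; subcutaneous doses of 1, 3 and 10 mg/kg; swimming scored.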

[9] = target: T1, Neuronal acetylcholine receptor; alpha4/beta2; test: Antagonist activity at rat alpha4beta2 nAChR expressed in HEK293T cells by FLIPR assay; assay type: cell-based, HEK-293T
How it was run: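 Fluorescence-based FLIPR membrane potential read-out of receptor function; antagonist mode gives an IC50.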

[10] = target: Neuronal acetylcholine receptor; alpha3/beta4 (Rattus norvegicus) (UniProt P04757+P12392); test: Agonist activity at rat alpha3beta4 nAChR expressed in HEK293T cells by FLIPR assay; assay type: cell-based; settings: HEK-293T

Sequence of Neuronal acetylcholine receptor subunit alpha-7 (Q05941 whole entry): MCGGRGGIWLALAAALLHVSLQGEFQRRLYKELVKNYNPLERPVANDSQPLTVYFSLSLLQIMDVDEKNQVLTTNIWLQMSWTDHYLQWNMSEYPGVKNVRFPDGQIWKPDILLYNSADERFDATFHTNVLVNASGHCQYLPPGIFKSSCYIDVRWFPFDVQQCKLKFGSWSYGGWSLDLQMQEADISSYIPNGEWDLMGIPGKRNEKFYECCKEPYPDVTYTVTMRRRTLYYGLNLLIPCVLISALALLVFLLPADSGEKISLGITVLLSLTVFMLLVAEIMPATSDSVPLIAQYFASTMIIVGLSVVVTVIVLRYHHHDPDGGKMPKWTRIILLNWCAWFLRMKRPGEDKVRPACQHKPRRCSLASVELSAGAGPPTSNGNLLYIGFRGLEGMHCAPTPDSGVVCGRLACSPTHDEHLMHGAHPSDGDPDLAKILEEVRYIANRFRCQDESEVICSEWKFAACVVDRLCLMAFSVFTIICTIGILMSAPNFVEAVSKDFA
Sequence of Neuronal acetylcholine receptor; alpha4/beta4 (P09483 whole entry): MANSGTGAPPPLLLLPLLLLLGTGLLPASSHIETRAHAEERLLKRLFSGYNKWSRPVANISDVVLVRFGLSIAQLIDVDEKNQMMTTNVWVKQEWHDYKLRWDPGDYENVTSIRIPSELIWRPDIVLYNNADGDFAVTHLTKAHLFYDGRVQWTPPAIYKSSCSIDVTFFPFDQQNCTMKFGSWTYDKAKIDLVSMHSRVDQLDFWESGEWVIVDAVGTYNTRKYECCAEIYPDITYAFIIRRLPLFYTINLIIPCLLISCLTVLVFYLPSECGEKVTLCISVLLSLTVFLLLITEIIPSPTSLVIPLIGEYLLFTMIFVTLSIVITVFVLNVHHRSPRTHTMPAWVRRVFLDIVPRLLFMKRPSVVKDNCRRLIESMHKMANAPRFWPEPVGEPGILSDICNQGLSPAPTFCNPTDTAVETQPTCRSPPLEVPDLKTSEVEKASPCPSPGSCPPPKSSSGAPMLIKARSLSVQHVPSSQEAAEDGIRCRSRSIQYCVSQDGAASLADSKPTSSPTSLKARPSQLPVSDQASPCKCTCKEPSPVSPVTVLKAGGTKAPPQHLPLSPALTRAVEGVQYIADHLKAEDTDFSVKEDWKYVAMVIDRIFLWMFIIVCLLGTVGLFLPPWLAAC
Sequence of Neuronal acetylcholine receptor; alpha4/beta4 (P12392 whole entry): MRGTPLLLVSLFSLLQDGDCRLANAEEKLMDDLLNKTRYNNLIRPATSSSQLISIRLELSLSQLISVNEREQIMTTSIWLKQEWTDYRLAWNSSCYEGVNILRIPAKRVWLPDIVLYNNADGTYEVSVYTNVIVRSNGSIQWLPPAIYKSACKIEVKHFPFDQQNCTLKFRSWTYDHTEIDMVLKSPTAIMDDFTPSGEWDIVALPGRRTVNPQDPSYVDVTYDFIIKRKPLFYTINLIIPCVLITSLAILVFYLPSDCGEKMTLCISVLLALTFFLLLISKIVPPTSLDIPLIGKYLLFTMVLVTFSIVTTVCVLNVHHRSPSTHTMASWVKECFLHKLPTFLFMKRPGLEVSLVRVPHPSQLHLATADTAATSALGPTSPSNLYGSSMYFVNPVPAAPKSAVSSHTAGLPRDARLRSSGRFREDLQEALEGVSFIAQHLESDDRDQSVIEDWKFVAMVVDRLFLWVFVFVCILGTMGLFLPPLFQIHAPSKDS
T1 sequence (P09483 whole entry): as the sequence (P09483 whole entry) above
T1 sequence (P12390 whole entry): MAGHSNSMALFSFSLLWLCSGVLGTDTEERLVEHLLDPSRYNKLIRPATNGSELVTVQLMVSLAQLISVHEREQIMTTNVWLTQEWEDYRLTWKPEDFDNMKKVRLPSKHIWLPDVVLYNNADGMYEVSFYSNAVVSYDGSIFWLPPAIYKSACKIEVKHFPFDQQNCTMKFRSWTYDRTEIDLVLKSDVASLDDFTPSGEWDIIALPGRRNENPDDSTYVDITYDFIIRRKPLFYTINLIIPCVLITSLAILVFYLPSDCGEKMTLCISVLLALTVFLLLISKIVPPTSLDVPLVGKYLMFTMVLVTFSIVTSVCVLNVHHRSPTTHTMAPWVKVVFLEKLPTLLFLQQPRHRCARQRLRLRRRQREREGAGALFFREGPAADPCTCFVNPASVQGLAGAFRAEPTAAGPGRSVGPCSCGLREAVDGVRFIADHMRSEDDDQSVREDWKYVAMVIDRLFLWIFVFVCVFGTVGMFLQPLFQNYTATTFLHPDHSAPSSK
Sequence of Neuronal acetylcholine receptor; alpha3/beta4 (P04757 whole entry): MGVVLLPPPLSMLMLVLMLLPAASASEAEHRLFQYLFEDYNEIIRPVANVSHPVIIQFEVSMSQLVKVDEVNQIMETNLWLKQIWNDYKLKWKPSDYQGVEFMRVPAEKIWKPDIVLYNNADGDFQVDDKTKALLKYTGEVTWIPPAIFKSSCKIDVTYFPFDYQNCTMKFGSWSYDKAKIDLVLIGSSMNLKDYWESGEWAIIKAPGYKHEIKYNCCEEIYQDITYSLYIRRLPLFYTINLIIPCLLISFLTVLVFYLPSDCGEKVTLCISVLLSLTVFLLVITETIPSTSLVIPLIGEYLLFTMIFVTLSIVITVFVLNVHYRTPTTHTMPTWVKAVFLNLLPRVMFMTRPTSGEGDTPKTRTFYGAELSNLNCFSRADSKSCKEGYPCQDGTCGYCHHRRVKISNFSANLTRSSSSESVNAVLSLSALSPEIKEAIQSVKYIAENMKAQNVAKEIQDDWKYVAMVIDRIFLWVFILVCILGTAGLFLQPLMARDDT
Sequence of Neuronal acetylcholine receptor; alpha3/beta4 (P12392 whole entry): as the sequence (P12392 whole entry) above

`c1cc2c(cn1)CCN1CCCC21` (racemic) showed a Ki [1] of 13 µM, a Ki [2] of 100 µM and a Ki [3] of 100 µM.
In the case of `c1cc2c(cn1)[C@H]1CCCN1CC2`, the Ki [2] is reported as 3.7 µM, the Ki [3] is reported as 50 µM and the Ki [4] is reported as 300 µM. The inhibition [5] was “inactive”, the inhibition [6] was “Active” and the IC50 [7] was 135 µM. The Ki [7] was 15 µM, the IC50 [8] was 87 µM and the Ki [8] was 0.34 µM. For the same molecule, the Activity (Mus musculus) was “inactive”.
For `c1cc2c(cn1)[C@@H]1CCCN1CC2`, the Ki [1] was 3.4 µM, the Ki [2] was 100 µM and the Ki [3] was 100 µM. It also gave a Ki [4] greater than 300 µM.
With `c1cc2c(cn1)C1CCCN1CC2` (racemic) the Ki [1] was 0.071 µM, the Ki [2] was 7.2 µM and the Ki [3] was 100 µM. For the same molecule, the Ki [4] was 500 µM, the IC50 [9] was 0.12 µM and the Activity [10] was “inactive”.
